# Experimental data: ChEMBL document CHEMBL2169847, “New tricks for an old natural product: discovery of highly potent evodiamine derivatives as novel antitumor agents by systemic structure-activity relationship analysis and biological evaluations” (J Med Chem, 2012)
# Active and inactive are the calls of the source. The calls are words filed in the database; no cut-off is given here.
# Experiments:
# Nucleic Acid [1] = test: Induction of DNA intercalation in Escherichia coli pBR322 DNA assessed as induction of supercoiled DNA at 1 ug/ml incubated for 15 mins by electrophoresis based Top1 unwinding assay; type: nucleic-acid assay
# Method in brief: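 pBR322 plasmid (0.25 μg) preincubated with 100 μM compound or 1 μg/mL ethidium bromide, 37 °C, 15 min, in Top1 buffer (35 mM Tris-HCl pH 8.0, 72 mM KCl, 5 mM MgCl2, 5 mM DTT, 5 mM spermidine, 0.1% BSA). 5 U Top1 then added for 60 min at 37 °C. Stopped with SDS and proteinase K (50 °C, 20 min), phenol/chloroform extracted, agarose gel.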
# PC-3 = test: Cytotoxicity against human PC3 cells incubated for 72 hrs by MTT assay; type: functional; details: PC-3, 72 h
# Method in brief: (§1)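 MTT assay. Cells seeded at 5 × 10³/well and grown 24 h at 37 °C, 5% CO₂. Compounds added at several concentrations in triplicate wells, with 0.1% DMSO control, for 72 h. MTT then added for 4 h, formazan dissolved in DMSO, and absorbance read at 570 nm. GI₅₀ by Logit method; three experiments.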
# PANC-1 = test: Cytotoxicity against human PANC1 cells incubated for 72 hrs by MTT assay; type: functional; details: PANC-1, 72 h; method in brief: as §1
# HepG2 = test: Cytotoxicity against human HepG2 cells incubated for 72 hrs by MTT assay; type: functional; details: HepG2, 72 h; method in brief: as §1
# U2OS = test: Cytotoxicity against human U2OS cells incubated for 72 hrs by MTT assay; type: functional; method in brief: as §1
# MDA-MB-435 = test: Cytotoxicity against human MDA-MB-435 cells incubated for 72 hrs by MTT assay; type: functional; details: MDA-MB-435, 72 h; method in brief: as §1
# HCT-116 [2] = test: Cytotoxicity against human HCT116 cells incubated for 72 hrs by MTT assay; type: functional; details: HCT-116, 72 h; method in brief: as §1
# HL-60 = test: Cytotoxicity against human HL60 cells incubated for 72 hrs by MTT assay; type: functional; details: HL-60, 72 h; method in brief: as §1
# SAOS-2 = test: Cytotoxicity against human Saos2 cells incubated for 72 hrs by MTT assay; type: functional; details: SAOS-2, 72 h; method in brief: as §1
# A549 [3] = test: Cytotoxicity against human A549 cells incubated for 72 hrs by MTT assay; type: functional; details: A549, 72 h; method in brief: as §1
# Mus musculus [4] = test: Toxicity in BALB/C nude mouse xenografted with human HCT116 cells assessed as reduction in body weight at 2 mg/kg, ip administered as a single dose on 17th day and measured on 30 to 33 days post implantation; type: organism-based, HCT-116; set-up: dose 2 mg/kg, route intraperitoneal; details: in vivo
# Method in brief: (§2)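 Cells implanted subcutaneously in right axilla of nude mice; dosing began at tumor volume about 100−300 mm³ (day 17). Randomized, six mice per treatment group and eight controls; ip injection. Tumor volume by caliper, TV = 1/2 × a × b², with body weight every 4 days. Mice sacrificed day 30−33 and tumors removed. Mean SEM, Student's t test versus control.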
# A549 [5] = test: Induction of apoptosis in human A549 cells at 5 uM incubated for 48 hrs by flow cytometry (reference value: 0.43%); type: functional
# A549 [6] = test: Induction of apoptosis in human A549 cells assessed as change in cell morphology at 5 uM incubated for 48 hrs by immunostaining based light microscopy; type: functional
# Method in brief: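 A549 cells exposed to 5 μM compound, or DMSO, for 48 h. Morphology judged under a light microscope.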
# [7] = target: T1, DNA topoisomerase 1 (Homo sapiens) (UniProt P11387); test: Inhibition of Top1 assessed as stabilization of Top1-pUC19 DNA cleavage complex measuring increase of nicked DNA at 100 uM incubated for 15 mins by electrophoresis method
# T1 sequence (whole entry): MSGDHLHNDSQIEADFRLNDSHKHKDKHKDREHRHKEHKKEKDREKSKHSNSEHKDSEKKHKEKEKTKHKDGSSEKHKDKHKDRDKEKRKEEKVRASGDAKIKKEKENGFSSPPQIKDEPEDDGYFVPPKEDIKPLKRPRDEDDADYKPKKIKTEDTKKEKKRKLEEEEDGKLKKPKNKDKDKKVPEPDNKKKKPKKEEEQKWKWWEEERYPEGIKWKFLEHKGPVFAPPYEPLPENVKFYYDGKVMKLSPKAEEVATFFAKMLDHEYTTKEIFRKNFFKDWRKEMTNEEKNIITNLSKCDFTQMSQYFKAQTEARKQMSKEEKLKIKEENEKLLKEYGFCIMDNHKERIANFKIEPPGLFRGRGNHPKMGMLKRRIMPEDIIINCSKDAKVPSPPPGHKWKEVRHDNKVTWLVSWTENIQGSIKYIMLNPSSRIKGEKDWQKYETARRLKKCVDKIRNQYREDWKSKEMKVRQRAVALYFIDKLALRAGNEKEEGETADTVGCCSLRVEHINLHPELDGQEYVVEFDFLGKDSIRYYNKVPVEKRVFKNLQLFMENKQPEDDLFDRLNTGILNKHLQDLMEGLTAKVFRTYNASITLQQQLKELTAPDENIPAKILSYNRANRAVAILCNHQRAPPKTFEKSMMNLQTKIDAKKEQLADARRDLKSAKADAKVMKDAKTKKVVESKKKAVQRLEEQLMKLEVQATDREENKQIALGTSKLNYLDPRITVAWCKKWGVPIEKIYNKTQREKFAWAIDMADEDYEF
# HCT-116 [8] = test: Antitumor activity against human HCT116 cells xenografted in BALB/C nude mouse assessed as tumor growth inhibition at 2 mg/kg, ip administered as a single dose on 17th day and measured on 30 to 33 days post implantation; type: functional, organism-based; set-up: dose 2 mg/kg; method in brief: as §2
# Nucleic Acid [9] = test: Binding affinity at calf thymus DNA minor groove assessed as displacement of Hoechst 33258 dye incubated for 20 mins by microplate reader based assay; type: nucleic-acid assay; details: Bos taurus
# [10] = target: DNA topoisomerase 2-alpha (Homo sapiens) (UniProt P11388); test: Inhibition of human Top2alpha assessed as stabilization of Top2-pBr322 DNA cleavage complex measuring linear DNA formation at 100 uM incubated for 20 mins by electrophoresis method
# Method in brief: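 Top2α drug screening kit with 8 units hTop2α and pBR322 plasmid. After reaction, proteinase K (200 μg/mL final) 20 min at 50 °C. Electrophoresis in TAE with 0.5 μg/mL ethidium bromide to resolve nicked, linear, relaxed and supercoiled forms.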
# [11] = target: DNA topoisomerase 2-alpha (Homo sapiens) (UniProt P11388); test: Inhibition of human Top2alpha assessed as suppression of supercoiled pBR322 DNA relaxation at 50 uM incubated for 30 mins by electrophoresis method
# Mus musculus [12] = test: Toxicity in BALB/C nude mouse xenografted with human A549 cells assessed as reduction in body weight at 1 mg/kg, ip for 13 days measured on 30 to 33 days post implantation; type: organism-based; set-up: dose 1 mg/kg, route intraperitoneal; details: in vivo; method in brief: as §2
# [13] = target: T1, DNA topoisomerase 1 (Homo sapiens); test: Inhibition of Top1 assessed as suppression of supercoiled pBR322 DNA relaxation measuring appearance of short DNA fragments at 100 uM incubated for 15 mins by electrophoresis method
# Nucleic Acid [14] = test: Binding affinity at calf thymus DNA at 50 uM after 20 mins by UV/vis absorbance titration based assay; type: nucleic-acid assay; details: Bos taurus
# Method in brief: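 ct-DNA in DPBS pH 7.4, concentration set by A260 (13200 M⁻¹/cm per bp). Compounds at 50 μM in DPBS with 1% DMSO, with or without ct-DNA 0−100 μM. After 20 min equilibration at room temperature, absorption spectra recorded over 220−400 nm in a microplate reader. Hypochromic or bathochromic shifts taken as the sign of binding.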
# Nucleic Acid [15] = test: Induction of DNA intercalation in Escherichia coli pBR322 DNA assessed as induction of supercoiled DNA at 100 uM incubated for 15 mins by electrophoresis based Top1 unwinding assay; type: nucleic-acid assay
# A549 [16] = test: Antitumor activity against human A549 cells xenografted in BALB/C nude mouse assessed as tumor growth inhibition at 1 mg/kg, ip for 13 days measured on 30 to 33 days post implantation; type: functional, organism-based; set-up: dose 1 mg/kg; method in brief: as §2
# [17] = target: DNA topoisomerase 2-alpha (Homo sapiens) (UniProt P11388); test: Inhibition of human Top2alpha assessed as suppression of supercoiled pBR322 DNA relaxation at 50 uM incubated for 30 mins in presence of excess ATP level by electrophoresis method
# [18] = target: T1, DNA topoisomerase 1 (Homo sapiens); test: Inhibition of Top1 assessed as suppression of supercoiled pBR322 DNA relaxation measuring appearance of short DNA fragments at 50 uM incubated for 15 mins by electrophoresis method
# A549 [19] = test: Antitumor activity against human A549 cells xenografted in BALB/C nude mouse assessed as tumor growth inhibition at 2 mg/kg, ip administered as a single dose on 17th day post implantation and measured on 30 to 33 days post implantation; type: functional, organism-based; set-up: dose 2 mg/kg; method in brief: as §2
# Mus musculus [20] = test: Toxicity in BALB/C nude mouse xenografted with human A549 cells assessed as reduction in body weight at 2 mg/kg, ip administered as a single dose on 17th day and measured on 30 to 33 days post implantation; type: organism-based; set-up: dose 2 mg/kg, route intraperitoneal; details: in vivo; method in brief: as §2
# Sequence of DNA topoisomerase 2-alpha (Homo sapiens) (P11388 whole entry, the tested form may be a part): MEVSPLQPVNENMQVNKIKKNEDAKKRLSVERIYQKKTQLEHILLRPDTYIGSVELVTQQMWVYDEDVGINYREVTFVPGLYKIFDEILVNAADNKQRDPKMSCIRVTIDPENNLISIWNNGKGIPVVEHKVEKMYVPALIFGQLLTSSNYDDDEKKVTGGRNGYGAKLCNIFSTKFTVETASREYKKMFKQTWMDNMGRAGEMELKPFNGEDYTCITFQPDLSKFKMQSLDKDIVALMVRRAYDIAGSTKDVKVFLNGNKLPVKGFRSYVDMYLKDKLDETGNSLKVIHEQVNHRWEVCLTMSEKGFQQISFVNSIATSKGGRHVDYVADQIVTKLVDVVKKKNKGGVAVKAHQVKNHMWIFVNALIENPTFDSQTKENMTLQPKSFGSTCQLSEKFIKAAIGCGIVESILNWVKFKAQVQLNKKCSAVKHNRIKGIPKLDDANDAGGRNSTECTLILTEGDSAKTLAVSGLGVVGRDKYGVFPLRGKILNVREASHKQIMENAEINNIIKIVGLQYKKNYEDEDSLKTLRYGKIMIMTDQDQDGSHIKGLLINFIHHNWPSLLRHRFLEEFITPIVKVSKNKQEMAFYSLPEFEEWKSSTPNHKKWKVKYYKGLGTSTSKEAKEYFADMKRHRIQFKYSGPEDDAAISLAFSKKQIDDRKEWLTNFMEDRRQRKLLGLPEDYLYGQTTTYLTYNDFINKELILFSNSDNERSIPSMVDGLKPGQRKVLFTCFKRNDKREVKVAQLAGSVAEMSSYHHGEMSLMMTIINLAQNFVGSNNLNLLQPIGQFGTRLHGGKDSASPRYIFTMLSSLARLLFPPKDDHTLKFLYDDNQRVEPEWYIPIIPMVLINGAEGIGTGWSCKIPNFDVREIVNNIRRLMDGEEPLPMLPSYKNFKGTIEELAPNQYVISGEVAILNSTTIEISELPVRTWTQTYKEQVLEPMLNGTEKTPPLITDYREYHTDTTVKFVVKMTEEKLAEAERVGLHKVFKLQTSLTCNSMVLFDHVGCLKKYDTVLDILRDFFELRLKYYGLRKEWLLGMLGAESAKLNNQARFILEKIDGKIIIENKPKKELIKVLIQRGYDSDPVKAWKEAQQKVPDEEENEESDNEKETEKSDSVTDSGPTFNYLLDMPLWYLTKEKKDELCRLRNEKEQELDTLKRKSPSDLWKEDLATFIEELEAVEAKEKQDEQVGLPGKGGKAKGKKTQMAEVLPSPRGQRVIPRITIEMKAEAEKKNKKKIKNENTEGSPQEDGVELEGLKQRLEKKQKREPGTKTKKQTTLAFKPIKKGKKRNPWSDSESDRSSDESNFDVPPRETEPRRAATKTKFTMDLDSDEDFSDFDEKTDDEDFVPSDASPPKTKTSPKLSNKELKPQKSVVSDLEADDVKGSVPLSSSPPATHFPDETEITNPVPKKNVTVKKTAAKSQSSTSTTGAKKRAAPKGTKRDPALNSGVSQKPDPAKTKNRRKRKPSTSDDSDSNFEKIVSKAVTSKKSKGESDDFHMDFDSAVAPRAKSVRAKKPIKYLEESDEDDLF
Compound,GI50 (PC-3),GI50 (PANC-1),GI50 (HepG2),GI50 (U2OS),GI50 (MDA-MB-435),GI50 (HCT-116 [2]),GI50 (HL-60),GI50 (SAOS-2),GI50 (A549 [3]),Activity (Mus musculus [4]),Activity (A549 [5]),Activity (A549 [6]),inhibition [7],TGI (HCT-116 [8]),Activity (Nucleic Acid [9]),inhibition [10],inhibition [11],Activity (Mus musculus [12]),inhibition [13],Activity (Nucleic Acid [14]),further results
CC[n+]1c(-c2ccccc2)c2cc(N)ccc2c2ccc(N)cc21,–,–,–,–,–,–,–,–,–,–,–,–,–,–,–,–,–,–,–,–,Activity (Nucleic Acid [1]): Active
CC[C@@]1(O)C(=O)OCc2c1cc1n(c2=O)Cc2cc3ccccc3nc2-1 [CAMPTOTHECIN],> 287000 nM,6290 nM,220 nM,> 287000 nM,33 nM,83 nM,< 3 nM,> 287000 nM,170 nM,–,–,–,–,–,–,–,–,–,–,–,–
CN1c2ccccc2C(=O)N2CCc3c([nH]c4ccc(O)cc34)C21 (centres undefined),–,–,–,–,< 3 nM,< 3 nM,–,–,< 3 nM,Non-toxic,13.07%,Active,Active,Active,inactive,inactive,Active,Non-toxic,Active,inactive,Activity (Nucleic Acid [15]): inactive; TGI (A549 [16]): Active
CN1c2ccc(F)cc2C(=O)N2CCc3c([nH]c4ccccc34)C21 (centres undefined),34200 nM,1700 nM,188000 nM,129000 nM,< 3 nM,< 3 nM,< 3 nM,205000 nM,< 3 nM,–,–,–,–,–,–,–,Active,Non-toxic,Active,–,inhibition [17]: inactive; TGI (A549 [16]): Active
CN1c2ccc(N)cc2C(=O)N2CCc3c([nH]c4ccc(O)cc34)C21 (centres undefined),–,–,–,–,7 nM,7 nM,–,–,4000 nM,Non-toxic,14.48%,Active,Active,Active,inactive,inactive,–,–,Active,inactive,inhibition [18]: Active; Activity (Nucleic Acid [15]): inactive
CN1c2ccc(F)cc2C(=O)N2CCc3c([nH]c4ccc(O)cc34)C21 (centres undefined),92300 nM,< 3 nM,23800 nM,> 296000 nM,< 3 nM,< 3 nM,< 3 nM,> 296000 nM,< 3 nM,Non-toxic,–,–,–,Active,–,–,Active,–,Active,–,TGI (A549 [19]): inactive; Activity (Mus musculus [20]): Non-toxic
